Measured values from ChEMBL document CHEMBL1138317, “Antibacterial oxazolidinones possessing a novel C-5 side chain. (5R)-trans-3-[3-Fluoro-4- (1-oxotetrahydrothiopyran-4-yl)phenyl]-2- oxooxazolidine-5-carboxylic acid amide (PF-00422602), a new lead compound” (J Med Chem, 2007).
In brackets after ≈: the same amount, converted by molar mass.

Legend:
Moraxella catarrhalis = experiment: Antibacterial activity against Moraxella catarrhalis by microbroth technology; type: functional
In short: (§1)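 MIC determined by broth microdilution, reported in µg/mL.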

[1] = biological target: T1, Amine oxidase [flavin-containing] A (Homo sapiens, UniProt P21397); experiment: Inhibition of human recombinant MAOA
T1 sequence (P21397 whole entry): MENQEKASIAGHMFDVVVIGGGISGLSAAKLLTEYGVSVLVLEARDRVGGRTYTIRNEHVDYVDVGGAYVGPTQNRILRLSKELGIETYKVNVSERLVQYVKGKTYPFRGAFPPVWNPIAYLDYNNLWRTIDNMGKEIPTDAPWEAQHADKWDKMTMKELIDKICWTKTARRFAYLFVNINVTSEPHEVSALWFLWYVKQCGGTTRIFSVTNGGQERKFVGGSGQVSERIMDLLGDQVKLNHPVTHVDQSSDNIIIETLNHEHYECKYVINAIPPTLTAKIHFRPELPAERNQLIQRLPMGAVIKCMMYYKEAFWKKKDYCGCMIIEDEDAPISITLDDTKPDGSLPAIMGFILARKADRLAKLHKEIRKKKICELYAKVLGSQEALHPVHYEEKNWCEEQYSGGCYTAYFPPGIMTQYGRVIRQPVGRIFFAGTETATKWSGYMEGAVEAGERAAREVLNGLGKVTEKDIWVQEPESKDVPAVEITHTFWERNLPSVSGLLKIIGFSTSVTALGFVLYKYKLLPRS

Enterococcus faecalis = experiment: Antibacterial activity against vancomycin-resistant Enterococcus faecalis MGH2 EF1 by microbroth technology; type: functional
In short: (§2)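 Drug-resistant panel strains (levofloxacin/oxacillin-resistant S. aureus, levofloxacin/penicillin-resistant S. pneumoniae, vancomycin-resistant E. faecalis and E. faecium). Broth microdilution MIC in µg/mL; value reported as MIC90 across the strains of each resistant group.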

Enterococcus faecium = experiment: Antibacterial activity against vancomycin-resistant Enterococcus faecium by micro-broth technology; type: functional; in short: as §2
Staphylococcus aureus [2] = experiment: Antibacterial activity against Staphylococcus aureus UC76 in po dosed CD1 mouse systemic infection model assessed as mortality after 7 days; type: functional
Streptococcus pneumoniae = experiment: Antibacterial activity against levofloxacin-penicillin-resistant Streptococcus pneumoniae SV1 SP3 by microbroth technology; type: functional; in short: as §2
Staphylococcus aureus [3] = experiment: Antibacterial activity against levofloxacin-oxacillin-resistant Staphylococcus aureus UC76 SA1 by micro-broth technology; type: functional; in short: as §2
Haemophilus influenzae = experiment: Antibacterial activity against Haemophilus influenzae by micro-broth technology; type: functional; in short: as §1
Escherichia coli = experiment: Inhibition of protein synthesis in Escherichia coli by cell-free transcription-translation assay; type: functional
In short: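 E. coli cell-free coupled transcription/translation run in microtiter format with a luciferase reporter; luminescence was the read-out for protein synthesis.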

Row | SMILES | MIC (Moraxella catarrhalis) | IC50 [1] | MIC (Enterococcus faecalis) | MIC (Enterococcus faecium) | PD50 (Staphylococcus aureus [2]) | MIC (Streptococcus pneumoniae) | MIC (Staphylococcus aureus [3]) | MIC (Haemophilus influenzae) | IC50 (Escherichia coli)
1 | NC(=O)[C@H]1CN(c2ccc(N3CCOCC3)c(F)c2)C(=O)O1 | > 8 µg/mL | 146 µM | 32 µg/mL (≈ 103 µM) | 32 µg/mL (≈ 103 µM) | 8.22 mg/kg | 4 µg/mL (≈ 12.9 µM) | 4 µg/mL (≈ 12.9 µM) | > 8 µg/mL | 23 µM
2 | NC(=O)[C@H]1CN(c2cc(F)c(C3CCS(=O)(=O)CC3)c(F)c2)C(=O)O1 | > 8 µg/mL | 293 µM | 4 µg/mL (≈ 10.7 µM) | 8 µg/mL (≈ 21.4 µM) | 15 mg/kg | 4 µg/mL (≈ 10.7 µM) | 4 µg/mL (≈ 10.7 µM) | > 8 µg/mL | 6.28 µM
